Paper PMC12079591 (ACS Omega, 2025)
Where two headings read alike, the source gives them in different places. Each block holds one molecule with its values, some of them ahead of it.

Columns and labels:
[1] = test system: K562/ADR; experiment: Cell proliferation assay, multidrug-resistant K562/ADR; type: cell-based; conditions: for RF (resistance factor): K562/ADR versus K562; for IC50: read-out: IC50 K562/ADR
Method in brief: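 K562/ADR cells were derived from parental K562 by stepwise increases in ADR concentration. Proliferation was measured by the SRB (adherent) or MTT (suspension) method: 4000−6000 cells/well seeded overnight at 37 °C, 5% CO2, graded test compound in triplicate wells. IC50 was obtained by nonlinear regression. The resistance factor compares K562/ADR with parental K562. Results are means ± SD (n ≥ 2).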

[2] = test system: NCI-H460; experiment: Cell proliferation assay; type: cell-based; conditions: read-out: IC50 NCI-H460; lung carcinoma; mean ± SD (n ≥ 2)
Method in brief: (§1)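 Mycoplasma-negative, STR-authenticated cells were seeded at 4000−6000/well and kept overnight at 37 °C, 5% CO2. Graded test compound concentrations or solvent control were added to triplicate wells. Adherent lines were read by SRB (OD 510 nm) and suspension lines by MTT (OD 570 nm). IC50 was obtained by nonlinear regression. Results are means ± SD (n ≥ 2).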

[3] = test system: MDA-MB-231 cells; experiment: Cell cycle analysis by flow cytometry; type: cell-based, human; conditions: MDA-MB-231, 24 h treatment
Method in brief: (§2)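 Cells were seeded in 12-well plates overnight, then exposed to test compound for 24 h. Cells were trypsinized, washed in cold PBS and fixed overnight in 70% ethanol at −20 °C. After two PBS washes they were stained 30 min at 37 °C with 50 μg/mL propidium iodide plus 20 μg/mL RNase A. About 10,000 cells were acquired by flow cytometry. Results are means ± SD; two-tailed unpaired t test.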

[4] = test system: P-AKT, P-STAT3, P-STAT5, P-P38; experiment: Western blot of JAK/STAT5, PI3K/AKT and p38 MAPK pathways; type: cell-based, human; conditions: MDA-MB-231 and PC-3 cells, 24 h, concentration-dependent
Method in brief: (§3)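 MDA-MB-231 and PC-3 cells were seeded in 12-well plates overnight, then exposed to a concentration gradient of test compound. Cells were lysed in SDS sample buffer, and equal protein amounts were run on SDS-PAGE and transferred to PVDF. Membranes were probed with primary antibodies, then HRP-conjugated secondary antibodies, and detected by ECL chemiluminescence.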

[5] = test system: H1975; experiment: Cell proliferation assay; type: cell-based; conditions: read-out: IC50 H1975; lung carcinoma; mean ± SD (n ≥ 2)
Method in brief: as §1

[6] = test system: DOHH2; experiment: Cell proliferation assay; type: cell-based; conditions: read-out: IC50 DOHH2; diffuse large B cell lymphoma; mean ± SD (n ≥ 2)
Method in brief: as §1

[7] = test system: PC-3 cells; experiment: Cell cycle analysis by flow cytometry; type: cell-based, human; conditions: PC-3, 24 h treatment
Method in brief: as §2

[8] = test system: MV-4-11; experiment: Cell proliferation assay; type: cell-based; conditions: read-out: IC50 MV-4-11; acute myeloid leukemia; mean ± SD (n ≥ 2)
Method in brief: as §1

[9] = test system: K562; experiment: Cell proliferation assay; type: cell-based
Method in brief: as §1

[10] = test system: A-431; experiment: Cell proliferation assay; type: cell-based; conditions: read-out: IC50 A-431; squamous cell carcinoma; mean ± SD (n ≥ 2)
Method in brief: as §1

[11] = test system: SUDHL-4; experiment: Cell proliferation assay; type: cell-based; conditions: read-out: IC50 SUDHL-4; diffuse large B cell lymphoma; mean ± SD (n ≥ 2)
Method in brief: as §1

[12] = test system: MDR1; experiment: Western blot of MDR1 in K562/ADR; type: cell-based; conditions: 48 h, concentration-dependent
Method in brief: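 K562 and K562/ADR cells were seeded in 12-well plates overnight and treated with a concentration gradient of test compound for 48 h. Lysates in SDS sample buffer (equal protein) were separated by SDS-PAGE and transferred to PVDF. MDR1 was probed with primary and HRP-conjugated secondary antibodies and detected by ECL.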

[13] = test system: cyclin A2, cyclin B1, and cyclin D1; experiment: Western blot of cell cycle-related proteins; type: cell-based, human; conditions: MDA-MB-231 and PC-3 cells, 24 h, dose-dependent
Method in brief: as §3

[14] = test system: MDA-MB-231; experiment: Cell proliferation assay; type: cell-based, human
Method in brief: as §1

[15] = test system: NUGC-3; experiment: Cell proliferation assay; type: cell-based; conditions: read-out: IC50 NUGC-3; gastric carcinoma; mean ± SD (n ≥ 2)
Method in brief: as §1

[16] = test system: KATO III; experiment: Cell proliferation assay; type: cell-based; conditions: read-out: IC50 KATO III; gastric carcinoma; mean ± SD (n ≥ 2)
Method in brief: as §1

[17] = test system: HCT116; experiment: Cell proliferation assay; type: cell-based; conditions: read-out: IC50 HCT116; colorectal carcinoma; mean ± SD (n ≥ 2)
Method in brief: as §1

[18] = test system: PC-3; experiment: Cell proliferation assay; type: cell-based, human
Method in brief: as §1

[19] = test system: HPAF-II; experiment: Cell proliferation assay; type: cell-based; conditions: read-out: IC50 HPAF-II; pancreatic carcinoma; mean ± SD (n ≥ 2)
Method in brief: as §1

[20] = Boron biodistribution of compound 1d by ICP-mass; type: in vivo, mice; conditions: 3 h postinjection
Method in brief: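 Mice bearing subcutaneous tumours got a single intraperitoneal injection of 2 mg test compound in saline/DMSO and were sacrificed at 3 h. Blood was taken by cardiac puncture, and major organs and tumour were harvested and weighed. Tissue was digested 2 days at room temperature in 1 mL 1:1 concentrated H2SO4/HNO3, diluted 100-fold in water and filtered (0.22 μm). Boron was measured by ICP-OES and ICP-MS as μg/g tissue.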

[21] = 1 h postinjection; cited from earlier work
[22] = multidrug-resistant subline, mean ± SD (n ≥ 2)
[23] = read-out: IC50 K562, chronic myeloid leukemia, mean ± SD (n ≥ 2)
[24] = read-out: IC50 K562, parental cell line, mean ± SD (n ≥ 2)
[25] = read-out: IC50 MDA-MB-231, breast carcinoma, mean ± SD (n ≥ 2)
[26] = read-out: IC50 PC-3, prostate carcinoma, mean ± SD (n ≥ 2)
[27] = Homo sapiens, K562, read-out: IC50 K562
[28] = Homo sapiens, MDA-MB-231, read-out: IC50 MDA-MB-231
[29] = Homo sapiens, PC-3, read-out: IC50 PC-3

IC50 [1, 22]: 3.04 ± 0.0347 µM
IC50 [2]: 3.19 ± 0.18 µM
IC50 [5]: 5.63 ± 0.3 µM
IC50 [8]: 5.45 ± 0.26 µM
IC50 [9, 23]: 4.52 ± 0.8 µM
IC50 [10]: 4.86 ± 0.21 µM
IC50 [11]: 4.29 ± 0.54 µM
IC50 [14, 25]: 5.46 ± 0.61 µM
IC50 [17]: 2.86 ± 0.23 µM
IC50 [18, 26]: 4.99 ± 2.76 µM
Molecule: 3-(1,2-Dicarba-closo-dodecarboranyl)-4-oxo-4H-chromen-7-yl Sulfurofluoridate [Compound 1m]
RF (resistance factor) [1]: 0.67
effect on cell cycle distribution [3]: caused G0/G1 cell cycle arrest
P-P38 expression [4]: upregulating
expression of P-AKT, P-STAT3, and P-STAT5 [4]: reduced
IC50 [6]: 1.93 ± 0.12 µM
effect on cell cycle distribution [7]: caused G0/G1 cell cycle arrest
IC50 [9, 24]: 4.52 ± 0.806 µM
expression of MDR1 [12]: significantly inhibited
expression of cyclin A2, cyclin B1, and cyclin D1 [13]: downregulated
IC50 [15]: 2.54 ± 0.37 µM
IC50 [16]: 3.55 ± 0.15 µM
IC50 [19]: 2.67 ± 0.55 µM

IC50 [14, 25]: 75.2 ± 20.8 µM
IC50 [18, 26]: 66.6 ± 8.79 µM
Molecule: 3-(1,2-Dicarba-closo-dodecarboranyl)-4H-chromen-4-one [Compound 1a]

IC50 [2]: 5.93 ± 2.15 µM
IC50 [5]: 5.13 ± 1.08 µM
IC50 [8]: 5.65 ± 0.02 µM
IC50 [9, 23]: 7 ± 0.27 µM
IC50 [10]: 4.84 ± 1.07 µM
IC50 [11]: 6.16 ± 0.34 µM
IC50 [14, 25]: 5.34 ± 1.03 µM
IC50 [17]: 4.21 ± 0.11 µM
IC50 [18, 26]: 5.14 ± 2.93 µM
Molecule: 3-(1,2-Dicarba-closo-dodecarboranyl)-5,7-dihydroxy-4H-chromen-4-one [Compound 1g]
IC50 [6]: 5.23 ± 0.62 µM
IC50 [15]: 4.79 ± 0.44 µM
IC50 [16]: 5.02 ± 0.38 µM
IC50 [19]: 4.14 ± 0.93 µM

IC50 [14, 25]: 55.8 ± 6.71 µM
IC50 [18, 26]: 53.1 ± 0.73 µM
Molecule: 3-(1,2-Dicarba-closo-dodecarboranyl)-5,7-dimethoxy-4H-chromen-4-one [Compound 1e]

IC50 [14, 25]: > 100 µM
IC50 [18, 26]: > 100 µM
Molecule: 3-(1,2-Dicarba-closo-dodecarboranyl)-5-hydroxy-7-methoxy-4H-chromen-4-one [Compound 1f]

IC50 [1, 22]: 4.91 ± 0.094 µM
IC50 [2]: 4.24 ± 0.9 µM
brain/blood uptake ratio (boron) [20]: 0.45
boron content in blood ([20]; 2 mg intraperitoneal, mice): 2.28 ± 0.99 µg/g
boron content in brain ([20]; 2 mg intraperitoneal, mice): 1.03 ± 0.43 µg/g
boron content in liver ([20]; 2 mg intraperitoneal, mice): 56.37 ± 4.71 µg/g
boron content in pancreas ([20]; 2 mg intraperitoneal, mice): 40.74 ± 4.67 µg/g
boron content in tumor ([20]; 2 mg intraperitoneal, mice): 2.18 ± 1.18 µg/g
IC50 [5]: 5.27 ± 0.63 µM
IC50 [8]: 4.25 ± 0.34 µM
IC50 [9, 23]: 5.29 ± 0.86 µM
IC50 [10]: 4.09 ± 0.46 µM
IC50 [11]: 5.4 ± 0.48 µM
IC50 [14, 25]: 5.59 ± 1.82 µM
IC50 [17]: 3.42 ± 0.22 µM
IC50 [18, 26]: 5.24 ± 1.9 µM
Molecule: 3-(1,2-Dicarba-closo-dodecarboranyl)-7-hydroxy-4H-chromen-4-one [Compound 1d]
RF (resistance factor) [1]: 0.93
effect on cell cycle distribution [3]: caused G0/G1 cell cycle arrest
P-P38 expression [4]: upregulating
expression of P-AKT, P-STAT3, and P-STAT5 [4]: reduced
IC50 [6]: 2.78 ± 0.26 µM
effect on cell cycle distribution [7]: caused G0/G1 cell cycle arrest
IC50 [9, 24]: 5.29 ± 0.861 µM
expression of MDR1 [12]: significantly inhibited
expression of cyclin A2, cyclin B1, and cyclin D1 [13]: downregulated
IC50 [15]: 3.36 ± 0.02 µM
IC50 [16]: 4.38 ± 0.04 µM
IC50 [19]: 3.56 ± 0.38 µM

IC50 [14, 25]: 16 ± 0.16 µM
IC50 [18, 26]: 10.9 ± 3.31 µM
Molecule: 3-(1,2-Dicarba-closo-dodecarboranyl)-7-methoxy-2H-chromene [Compound 1j]

IC50 [14, 25]: 47.5 ± 7.39 µM
IC50 [18, 26]: 54.7 ± 6.26 µM
Molecule: 3-(1,2-Dicarba-closo-dodecarboranyl)-7-methoxy-4H-chromen-4-one [Compound 1b]

IC50 [14, 25]: 14.6 ± 1.58 µM
IC50 [18, 26]: 13.5 ± 1.02 µM
Molecule: 3-(1,2-Dicarba-closo-dodecarboranyl)-7-methoxychroman-4-ol [Compound 1h]

IC50 [14, 25]: 25.4 ± 7.3 µM
IC50 [18, 26]: 38 ± 2.79 µM
Molecule: 3-(1,2-Dicarba-closo-dodecarboranyl)-7-methoxychroman-4-one [Compound 1i]

IC50 [14, 25]: 35.3 ± 4.78 µM
IC50 [18, 26]: 35.5 ± 0.98 µM
Molecule: 3-(1,2-Dicarba-closo-dodecarboranyl)-7-methoxychromane [Compound 1k]

IC50 [14, 25]: 17.9 ± 6.09 µM
IC50 [18, 26]: 16.6 ± 1.89 µM
Molecule: 3-(1,2-Dicarba-closo-dodecarboranyl)chromane-4,7-diol [Compound 1l]

IC50 [14, 25]: 65.3 ± 5.39 µM
IC50 [18, 26]: 72.4 ± 1.06 µM
Molecule: 7-(Benzyloxy)-3-(1,2-dicarba-closo-dodecarboranyl)-4H-chromen-4-one [Compound 1c]

Molecule: O=C([O-])CN(CCN(CC(=O)[O-])Cc1cc(CCC(=O)NCCCCCC(=O)NCCCC[C@H](NC(=O)N[C@@H](CCC(=O)O)C(=O)O)C(=O)O)ccc1[O-])Cc1cc(CCC(=O)O)ccc1[O-].[68Ga+3].[OH3+] [^68Ga-PSMA11]
brain uptake [21]: 0.013 ± 0.004 % ID/g

IC50 ([1]; Homo sapiens, K562/Adr): 2.84 ± 1.06 µM
IC50 [9, 27]: 0.0267 ± 0.00082 µM
Molecule: COc1cccc2c1C(=O)c1c(O)c3c(c(O)c1C2=O)C[C@@](O)(C(=O)CO)C[C@@H]3O[C@H]1C[C@H](N)[C@H](O)[C@H](C)O1 [adriamycin]
RF (resistance factor) [1]: 106.35

IC50 [14, 28]: > 100 µM
IC50 [18, 29]: > 100 µM
Molecule: COc1ccc(-c2coc3cc(O)ccc3c2=O)cc1 [formononetin, reference compound]

IC50 [14, 28]: 36.9 ± 2.81 µM
IC50 [18, 29]: 29.5 ± 8.74 µM
Molecule: O=c1c(-c2ccc(O)cc2)coc2cc(O)cc(O)c12 [genistein, reference compound]

IC50 ([1]; Homo sapiens, K562/Adr): > 10 µM
IC50 [9, 27]: 0.00157 ± 0.0015 µM
Molecule: CC(=O)O[C@H]1C(=O)[C@@]2(C)[C@H]([C@H](OC(=O)c3ccccc3)[C@]3(O)C[C@H](OC(=O)[C@H](O)[C@@H](NC(=O)c4ccccc4)c4ccccc4)C(C)=C1C3(C)C)[C@]1(OC(C)=O)CO[C@@H]1C[C@@H]2O [paclitaxel]
RF (resistance factor) [1]: >6000
RF (resistance factor) ([1]; listed as PTX): over 6000

IC50 ([1]; Homo sapiens, K562/Adr): 0.326 ± 0.0425 µM
IC50 [9, 27]: 0.00157 ± 0.00112 µM
Molecule: CCC1=C[C@@H]2CN(C1)Cc1c([nH]c3ccccc13)[C@@](C(=O)OC)(c1cc3c(cc1OC)N(C)[C@H]1[C@@](O)(C(=O)OC)[C@H](OC(C)=O)[C@]4(CC)C=CCN5CC[C@]31[C@@H]54)C2 [vinorelbine]
RF (resistance factor) [1]: 230.86
